We go through 63 compounds from ChEMBL document CHEMBL1125822, “Quantitative structure-activity relationships of antitumor guanidinothiazolecarboxamides with survival enhancement for therapy in the 3LL Lewis lung carcinoma model” (1991).

The test relates to Lewis lung carcinoma cell line. Kind of test: Compound injected intraperitoneally for 8 days and was tested for mean of increased life span in female BDF mice injected intravenously with 3LL Lewis Lung adenocarcinoma into lateral tail vein before 2 days. The class given is functional, Mus musculus. Put shortly:
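Female BDF1 mice (18–20 g) given 6×10^5 log-phase 3LL cells in 0.2 mL RPMI 1640 by lateral tail vein. Drug suspended in DMSO/saline buffered to pH 7.4, dosed ip once daily on days 2–9 (8 treatments); screening dose 50 mg/kg. Mice monitored daily for survival; ILS (%) = (MST treated/MST vehicle control ×100) − 100; significance by Armitage trend test.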

`COc1cc2nc(NC(=O)c3csc(N=C(N)N)n3)sc2cc1OC` came in with an ILS of 5.

In turn, `COc1ccc(Cl)c2sc(NC(=O)c3csc(N=C(N)N)n3)nc12` had an ILS of 69.

In turn, `COc1ccc2sc(NC(=O)c3csc(N=C(N)N)n3)nc2c1C` displayed an ILS of 57.

`COc1ccc(C(F)(F)F)c2sc(NC(=O)c3csc(N=C(N)N)n3)nc12` yielded an ILS of 17.

In turn, `Cc1cc(C(F)(F)F)cc2sc(NC(=O)c3csc(N=C(N)N)n3)nc12` gave an ILS of 19.

Regarding `Cc1cc(Cl)cc2sc(NC(=O)c3csc(N=C(N)N)n3)nc12`, the ILS was 15.

`N=C(N)Nc1nc(C(=O)Nc2nc3c(F)ccc(F)c3s2)cs1` yielded an ILS of 26.

Take `N=C(N)Nc1nc(C(=O)Nc2nc3cc(Cl)c(C(N)=O)cc3s2)cs1`: the ILS amounted to 42.

`CCOc1ccc2nc(NC(=O)c3csc(N=C(N)N)n3)sc2c1` came in with an ILS of 6.

Compound `CCOc1ccc(F)c2sc(NC(=O)c3csc(N=C(N)N)n3)nc12` showed an ILS of 53.

Compound `N=C(N)Nc1nc(C(=O)Nc2nc3cc(F)c(F)cc3s2)cs1` registered an ILS of 62.

Consider `CCCCCS(=O)(=O)c1ccc2nc(NC(=O)c3csc(N=C(N)N)n3)sc2c1`, for which the ILS came out at 30.

For `Cc1cc(C)c2nc(NC(=O)c3csc(N=C(N)N)n3)sc2c1`, the ILS was determined as 64.

For the compound `CCOc1ccc(Cl)c2sc(NC(=O)c3csc(N=C(N)N)n3)nc12`, the ILS came to 75.

In the case of `COc1ccc2nc(NC(=O)c3csc(N=C(N)N)n3)sc2c1`, the ILS was 7.5.

In turn, `N=C(N)Nc1nc(C(=O)Nc2nc3c(F)cccc3s2)cs1` came in with an ILS of 38.

The compound `Cl.N=C(N)Nc1nc(C(=O)Nc2nc3ccc(S(N)(=O)=O)cc3s2)cs1` registered an ILS of 1.

In turn, `CCCCOc1ccc2nc(NC(=O)c3csc(N=C(N)N)n3)sc2c1.Cl` returned an ILS of 59.

For `CC(C)c1cccc2sc(NC(=O)c3csc(N=C(N)N)n3)nc12.Cl`, the ILS is recorded as 24.

With `Cl.N=C(N)Nc1nc(C(=O)Nc2nc3cc([N+](=O)[O-])ccc3s2)cs1`, the ILS was found to be 57.

With `CC(C)(C)c1ccc2nc(NC(=O)c3csc(N=C(N)N)n3)sc2c1.Cl`, the ILS was 61.

Regarding `Cl.N#Cc1ccc2nc(NC(=O)c3csc(NC(=N)N)n3)sc2c1`, the ILS turned out to be 53.

As for `Cl.N=C(N)Nc1nc(C(=O)Nc2nc3cc(O)ccc3s2)cs1`, the ILS amounted to 10.

As for `Cl.N=C(N)Nc1nc(C(=O)Nc2nc3cc(F)cc(F)c3s2)cs1`, the ILS is reported as 22.

In the case of `Cc1c(Cl)ccc2sc(NC(=O)c3csc(N=C(N)N)n3)nc12.Cl`, the ILS amounted to 73.

The compound `COc1cccc2sc(NC(=O)c3csc(N=C(N)N)n3)nc12.Cl` displayed an ILS of 45.

Consider `Cl.N=C(N)Nc1nc(C(=O)Nc2nc3cc(-c4ccccc4)ccc3s2)cs1`, for which the ILS amounted to 18.

Consider `CCOc1ccc2sc(NC(=O)c3csc(N=C(N)N)n3)nc2c1.Cl`, for which the ILS came to 44.

On to `Cl.N=C(N)Nc1nc(C(=O)Nc2nc3c(O)cccc3s2)cs1`, for which the ILS is given as 14.

For the compound `Cl.N=C(N)Nc1nc(C(=O)Nc2nc3ccc([N+](=O)[O-])cc3s2)cs1`, the ILS turned out to be 51.7.

Consider `Cc1ccc(F)c2sc(NC(=O)c3csc(N=C(N)N)n3)nc12.Cl`, for which the ILS is 53.

As for `Cl.N=C(N)Nc1nc(C(=O)Nc2nc3ccc(Cl)cc3s2)cs1`, the ILS is given as 58.

In turn, `Cl.N=C(N)Nc1nc(C(=O)Nc2nc3cccc(-c4ccccc4)c3s2)cs1` showed an ILS of 49.

`Cc1cccc2sc(NC(=O)c3csc(N=C(N)N)n3)nc12.Cl` yielded an ILS of 44.

In the case of `CCCc1ccc2nc(NC(=O)c3csc(N=C(N)N)n3)sc2c1.Cl`, the ILS is recorded as 21.5.

`Cc1cc2nc(NC(=O)c3csc(N=C(N)N)n3)sc2cc1C.Cl` returned an ILS of 18.

Compound `Cl.N=C(N)Nc1nc(C(=O)Nc2nc3ccccc3s2)cs1` registered an ILS of 15.

Take `CCc1cc(C#N)cc2sc(NC(=O)c3csc(N=C(N)N)n3)nc12.Cl`: the ILS is 38.

As to `Cl.N=C(N)Nc1nc(C(=O)Nc2nc3ccc(Cl)c(C(F)(F)F)c3s2)cs1`, the ILS is listed as 69.

In the case of `CCc1ccc2nc(NC(=O)c3csc(N=C(N)N)n3)sc2c1.Cl`, the ILS was 33.

On to `CCCCOc1ccc2sc(NC(=O)c3csc(N=C(N)N)n3)nc2c1.Cl`, for which the ILS came out at 34.5.

In the case of `CSc1ccc2sc(NC(=O)c3csc(N=C(N)N)n3)nc2c1.Cl`, the ILS was 1.

`CC(C)Oc1ccc2sc(NC(=O)c3csc(N=C(N)N)n3)nc2c1.Cl` came in with an ILS of 23.

For the compound `CSc1cccc2sc(NC(=O)c3csc(N=C(N)N)n3)nc12.Cl`, the ILS was found to be 9.

Compound `Cc1c(F)ccc2sc(NC(=O)c3csc(N=C(N)N)n3)nc12.Cl` registered an ILS of 62.

In the case of `Cc1cc(F)cc2sc(NC(=O)c3csc(N=C(N)N)n3)nc12.Cl`, the ILS is given as 29.

`CS(=O)(=O)c1ccc2sc(NC(=O)c3csc(N=C(N)N)n3)nc2c1`: the ILS is 1.

For the compound `N=C(N)Nc1nc(C(=O)Nc2nc3cc(Cl)c(Cl)cc3s2)cs1`, the ILS is recorded as 71.

For `COc1cc([N+](=O)[O-])cc2sc(NC(=O)c3csc(N=C(N)N)n3)nc12`, the ILS stood at 20.

Compound `N=C(N)Nc1nc(C(=O)Nc2nc3c(Cl)cccc3s2)cs1` yielded an ILS of 18.

In turn, `N=C(N)Nc1nc(C(=O)Nc2nc3cccc(C(F)(F)F)c3s2)cs1` had an ILS of 35.

Take `COc1cc2nc(NC(=O)c3csc(N=C(N)N)n3)sc2cc1Cl`: the ILS worked out at 21.

In turn, `CC(C)c1ccc2nc(NC(=O)c3csc(N=C(N)N)n3)sc2c1` displayed an ILS of 38.

As to `N=C(N)Nc1nc(C(=O)Nc2nc3cc(F)c(Cl)cc3s2)cs1`, the ILS worked out at 75.

As for `N=C(N)Nc1nc(C(=O)Nc2nc3cc(F)c(O)cc3s2)cs1`, the ILS worked out at 23.

For `N=C(N)Nc1nc(C(=O)Nc2nc3ccc(-c4ccccc4)cc3s2)cs1`, the ILS amounted to 67.

`Cc1ccc2nc(NC(=O)c3csc(N=C(N)N)n3)sc2c1` gave an ILS of 37.3.

The compound `N=C(N)Nc1nc(C(=O)Nc2nc3cc(Cl)c(F)cc3s2)cs1` had an ILS of 41.

Take `CSc1ccc2nc(NC(=O)c3csc(N=C(N)N)n3)sc2c1`: the ILS worked out at 25.5.

Take `N=C(N)Nc1nc(C(=O)Nc2nc3c([N+](=O)[O-])cccc3s2)cs1`: the ILS turned out to be 30.

Compound `N=C(N)Nc1nc(C(=O)Nc2nc3ccc(F)cc3s2)cs1` had an ILS of 38.8.

`N=C(N)Nc1nc(C(=O)Nc2nc3cc(F)ccc3s2)cs1` displayed an ILS of 67.6.

In turn, `N=C(N)Nc1nc(C(=O)Nc2nc3ccc(C(N)=O)cc3s2)cs1` came in with an ILS of 1.
